{
  "source": "paper PMC6128401",
  "about": "(Molecular pharmaceutics, 2017)",
  "key": {"[1]": {"molecular_target": "T1, A431-CCK2R cell line expressing the human CCK2R (Homo sapiens, UniProt P32239)", "T1 sequence (P32239 1-447)": "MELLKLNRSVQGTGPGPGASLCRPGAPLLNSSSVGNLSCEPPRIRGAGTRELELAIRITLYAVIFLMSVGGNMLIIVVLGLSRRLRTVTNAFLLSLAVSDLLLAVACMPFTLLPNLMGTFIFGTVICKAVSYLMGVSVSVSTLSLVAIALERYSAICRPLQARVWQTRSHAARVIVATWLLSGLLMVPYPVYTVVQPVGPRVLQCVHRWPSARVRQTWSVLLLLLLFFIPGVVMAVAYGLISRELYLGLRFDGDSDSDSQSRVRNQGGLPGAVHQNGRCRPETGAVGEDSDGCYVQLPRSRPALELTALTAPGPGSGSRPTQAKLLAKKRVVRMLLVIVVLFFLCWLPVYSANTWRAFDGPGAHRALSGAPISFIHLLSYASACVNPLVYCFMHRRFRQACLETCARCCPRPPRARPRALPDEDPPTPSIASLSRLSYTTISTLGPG", "test": "Cell uptake", "type": "cell-based", "details": "A431-CCK2R cells, 2 h incubation, 0.4 nM", "summary_of_the_method": "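A431-CCK2R and A431-mock cells were cultured in DMEM with 10% FBS, penicillin/streptomycin/L-glutamine at 37°C, 5% CO₂. They were seeded at 1.0×10⁶ cells/well and grown 48 h to confluency. Peptides were labelled with ¹⁷⁷LuCl₃ (~50 GBq/µmol) in ascorbate buffer pH 5 with gentisic acid and L-Met, 80°C. Triplicate wells received ~100,000 cpm (0.4 nM) for 2 h. The internalized fraction was gamma-counted as % of total added.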"}, "[2]": {"test": "Chemical stability in phosphate buffered saline", "type": "physicochemical", "details": "PBS at RT, up to/after 4 h incubation", "summary_of_the_method": "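¹⁷⁷Lu-labelled peptide (120 pmol/mL) was kept in phosphate buffered saline at room temperature. Aliquots were taken at intervals up to […] and analysed by HPLC for percentage intact radiopeptide relative to post-labelling radiochemical purity.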"}, "[3]": {"test": "Stability against enzymatic degradation in human serum", "type": "in vitro ADME", "summary_of_the_method": "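The ¹⁷⁷Lu-labelled peptide was incubated in human serum at 37°C and sampled at time points up to 24 h. Proteins were precipitated with acetonitrile (1:1.5) and centrifuged; supernatant was diluted 1:1 with water before HPLC for intact radiopeptide. Half-life came from first-order exponential decay fitting.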"}, "[4]": {"type": "physicochemical", "summary_of_the_method": "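Labelling used ~2 GBq ¹⁷⁷LuCl₃ in 1 mL dilute HCl, heated at 80°C for 15-25 min. Kits were stored up to 6 months; labelled product was held up to 48 h at room temperature or −20°C. Radiochemical purity was measured by RP-HPLC.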"}, "A431-CCK2R xenografts [5]": {"tested_on": "A431-CCK2R xenografts", "test": "Biodistribution: uptake in receptor-positive tumour xenograft", "type": "in vivo, BALB/c nude mice", "details": "30 min p.i.", "summary_of_the_method": "(§1)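 Female and male BALB/c nude mice, 5-6 weeks old, carried A431-CCK2R and A431-mock xenografts in opposite flanks (2×10⁶ cells each). Tumours grew for ~14 days to ~0.2 g. Kit-prepared ¹⁷⁷Lu-peptide, 1 MBq (20 pmol; 50 GBq/µmol), was injected into the tail vein. Groups of five were killed at 30 min, 4 h, 1 d, 2 d, 3 d and 7 d; dissected tissues were gamma-counted and expressed as % IA/g.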"}, "[6]": {"test": "Biodistribution: uptake in normal organs and tissues", "type": "in vivo, BALB/c nude mice", "details": "30 min p.i.", "summary_of_the_method": "as §1"}, "A431-CCK2R xenografts [7]": {"tested_on": "A431-CCK2R xenografts", "test": "Experimental radionuclide therapy, receptor-positive tumour growth", "type": "in vivo, BALB/c nude mice", "details": "for mean SGR A431-CCK2R: single i.v. treatment; for TVDT increase by a factor in comparison to the control group: A431-CCK2R tumours"}, "A431-mock xenografts": {"tested_on": "A431-mock xenografts", "test": "Experimental radionuclide therapy, receptor-negative tumour growth", "type": "in vivo, BALB/c nude mice", "details": "for mean SGR A431-mock: single i.v. treatment"}, "[8]": {"test": "Medullary toxicity: white blood cell and platelet counts", "type": "in vivo, BALB/c nude mice", "summary_of_the_method": "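Double-xenografted nude mice were dosed as in the therapy study (saline, 15 or 30 MBq i.v.), n=5. Weekly, 0.1 mL venous blood was drawn from the superficial temporal vein by lancet, up to eight samples per animal. White blood cells and platelets were counted on an automatic haematology analyser. Counts were expressed relative to basal values (week −2 = inoculation; week 0 = treatment).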"}, "[9]": {"test": "Renal toxicity: creatinine and urea in serum", "type": "in vivo, BALB/c nude mice", "summary_of_the_method": "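The same treated double-xenografted nude mice (saline, 15 or 30 MBq i.v.; n=5) gave weekly venous blood samples. Serum creatinine and urea were measured with specific kits on a semiautomatic biochemical analyser. Values were compared between treated and control groups over weeks from cell inoculation (week −2) onward.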"}, "[10]": {"details": "15 MBq, one week after treatment"}, "[11]": {"details": "15 MBq group, week 0 (week of treatment)"}, "[12]": {"details": "15 MBq group, week -2 (cell inoculation)"}, "[13]": {"details": "30 MBq group, week 0 (week of treatment)"}, "[14]": {"details": "30 MBq group, week -2 (cell inoculation)"}},
  "data": [
    {"compound": "CSCC[C@H](NC(=O)[C@H](Cc1c[nH]c2ccccc12)NC(=O)[C@H]1CCCCNC(=O)[C@H](NC(=O)CN2CCN(CC(=O)O)CCN(CC(=O)O)CCN(CC(=O)O)CC2)CCC(=O)N[C@@H](C)C(=O)N[C@@H](Cc2ccc(O)cc2)C(=O)N1)C(=O)N[C@@H](CC(=O)O)C(=O)N[C@@H](Cc1ccccc1)C(N)=O", "note": "[^177Lu-DOTA-cyclo-MG1, metal not drawn]", "values": [
      {"measurement": "internalized radioligand fraction (% of total)", "setting": "[1]", "value": "15.2±2.6", "unit": "%"},
      {"measurement": "RCP during incubation in PBS", "setting": "[2]", "value": 86, "unit": "%"},
      {"measurement": "half-life", "setting": "[3]", "value": 30.1, "unit": "h"},
      {"measurement": "improvement of RCP by freezer storage", "setting": "[4]; -20°C versus RT", "value": "~ 10%"},
      {"measurement": "degree of Met-oxidation", "setting": "[4]; during storage of the kits", "value": "3.8-6.1%"},
      {"measurement": "mean RCP for the different time points after storage of the kits", "setting": "[4]; kit storage up to 6 months, n=4", "value": "89.4±7.9", "unit": "%"},
      {"measurement": "RCP after preparation", "setting": "[4]; kit-prepared, directly after preparation", "value": "93.3±1.6", "unit": "%"},
      {"measurement": "RCP at 24 h after preparation", "setting": "[4]; stored at RT", "value": "89.8±2.8", "unit": "%"},
      {"measurement": "RCP up to 4 h after preparation", "setting": "[4]; stored at RT", "value": "> 92", "unit": "%"},
      {"measurement": "maximal tumour uptake", "setting": "A431-CCK2R xenografts [5]", "value": 5.18, "unit": "% IA/g"},
      {"measurement": "kidney uptake, maximal value", "setting": "[6]", "value": 1.75, "unit": "% IA/g"},
      {"measurement": "mean SGR A431-CCK2R", "setting": "A431-CCK2R xenografts [7]; 15 MBq group (0.6 nmol)", "value": "0.046±0.002"},
      {"measurement": "mean SGR A431-CCK2R", "setting": "A431-CCK2R xenografts [7]; 30 MBq group (1.2 nmol)", "value": "0.031±0.006"},
      {"measurement": "TVDT increase by a factor in comparison to the control group", "setting": "A431-CCK2R xenografts [7]; high activity group (30 MBq)", "value": 2.6},
      {"measurement": "TVDT increase by a factor in comparison to the control group", "setting": "A431-CCK2R xenografts [7]; low activity group (15 MBq)", "value": 1.8},
      {"measurement": "mean SGR A431-mock", "setting": "A431-mock xenografts; 15 MBq group (0.6 nmol)", "value": "0.065±0.006"},
      {"measurement": "mean SGR A431-mock", "setting": "A431-mock xenografts; 30 MBq group (1.2 nmol)", "value": "0.051±0.006"},
      {"measurement": "TVDT increase by a factor in comparison to the control group", "setting": "A431-mock xenografts; A431-mock tumours, high activity group (30 MBq)", "value": 1.5},
      {"measurement": "reduction in PLT counts compared to the basal value", "setting": "[8]; [10]", "value": "51.2-52.8%"},
      {"measurement": "reduction in WBC counts compared to the basal value", "setting": "[8]; [10]", "value": "37.8-40.8%"},
      {"measurement": "PLT value", "setting": "[8]; 15 MBq, week 2 after treatment, reference 558-1,454", "value": "531±26 ×10^9/L"},
      {"measurement": "decline of PLT value compared to the basal value", "setting": "[8]; 30 MBq, after treatment", "value": "44.8-58.0%"},
      {"measurement": "reduction of WBC value compared to the basal value", "setting": "[8]; 30 MBq, week 1 after treatment", "value": "67.2-70.9%"},
      {"measurement": "PLT value below the reference values", "setting": "[8]; 30 MBq, week 1 and 2 after treatment", "value": "486-530 ×10^9/L"},
      {"measurement": "WBC value below the lower reference limit", "setting": "[8]; 30 MBq, week 1 and 2 after treatment, reference 3.11-13.04", "value": "2.17-2.94 ×10^9/L"},
      {"measurement": "Creatinine (reference value 0.1-0.5)", "setting": "[9]; [11]", "value": "0.3 ± 0.2", "unit": "mg/dL"},
      {"measurement": "Urea (reference value 17-38)", "setting": "[9]; [11]", "value": "26 ± 2", "unit": "mmol/L"},
      {"measurement": "Creatinine (reference value 0.1-0.5)", "setting": "[9]; 15 MBq group, week 1", "value": "0.2 ± 0.1", "unit": "mg/dL"},
      {"measurement": "Urea (reference value 17-38)", "setting": "[9]; 15 MBq group, week 1", "value": "32 ± 3", "unit": "mmol/L"},
      {"measurement": "Creatinine (reference value 0.1-0.5)", "setting": "[9]; 15 MBq group, week 2", "value": "0.3 ± 0.1", "unit": "mg/dL"},
      {"measurement": "Urea (reference value 17-38)", "setting": "[9]; 15 MBq group, week 2", "value": "33 ± 2", "unit": "mmol/L"},
      {"measurement": "Creatinine (reference value 0.1-0.5)", "setting": "[9]; 15 MBq group, week 3", "value": "0.3 ± 0.2", "unit": "mg/dL"},
      {"measurement": "Creatinine (reference value 0.1-0.5)", "setting": "[9]; 15 MBq group, week 4", "value": "0.5 ± 0.1", "unit": "mg/dL"},
      {"measurement": "Creatinine (reference value 0.1-0.5)", "setting": "[9]; 15 MBq group, week 5", "value": 0.7, "unit": "mg/dL"},
      {"measurement": "Creatinine (reference value 0.1-0.5)", "setting": "[9]; 15 MBq group, week -1", "value": "0.2 ± 0.1", "unit": "mg/dL"},
      {"measurement": "Urea (reference value 17-38)", "setting": "[9]; 15 MBq group, week -1", "value": "33 ± 4", "unit": "mmol/L"},
      {"measurement": "Creatinine (reference value 0.1-0.5)", "setting": "[9]; [12]", "value": "0.2 ± 0.1", "unit": "mg/dL"},
      {"measurement": "Urea (reference value 17-38)", "setting": "[9]; [12]", "value": "31 ± 3", "unit": "mmol/L"},
      {"measurement": "urea above the upper limit of the reference value", "setting": "[9]; 15 MBq, beginning from week 3 after treatment", "value": "39 to 48", "unit": "mmol/L"},
      {"measurement": "Creatinine (reference value 0.1-0.5)", "setting": "[9]; [13]", "value": "0.3 ± 0.2", "unit": "mg/dL"},
      {"measurement": "Urea (reference value 17-38)", "setting": "[9]; [13]", "value": "32 ± 5", "unit": "mmol/L"},
      {"measurement": "Creatinine (reference value 0.1-0.5)", "setting": "[9]; 30 MBq group, week 1", "value": "0.3 ± 0.1", "unit": "mg/dL"},
      {"measurement": "Urea (reference value 17-38)", "setting": "[9]; 30 MBq group, week 1", "value": "29 ± 4", "unit": "mmol/L"},
      {"measurement": "Creatinine (reference value 0.1-0.5)", "setting": "[9]; 30 MBq group, week 2", "value": "0.2 ± 0.1", "unit": "mg/dL"},
      {"measurement": "Creatinine (reference value 0.1-0.5)", "setting": "[9]; 30 MBq group, week 3", "value": "0.5 ± 0.2", "unit": "mg/dL"},
      {"measurement": "Creatinine (reference value 0.1-0.5)", "setting": "[9]; 30 MBq group, week -1", "value": "0.2 ± 0.1", "unit": "mg/dL"},
      {"measurement": "Urea (reference value 17-38)", "setting": "[9]; 30 MBq group, week -1", "value": "28 ± 3", "unit": "mmol/L"},
      {"measurement": "Creatinine (reference value 0.1-0.5)", "setting": "[9]; [14]", "value": "0.2 ± 0.1", "unit": "mg/dL"},
      {"measurement": "Urea (reference value 17-38)", "setting": "[9]; [14]", "value": "27 ± 5", "unit": "mmol/L"},
      {"measurement": "urea levels above the reference limit", "setting": "[9]; 30 MBq, beginning from week 2 after treatment", "value": "39 to 52", "unit": "mmol/L"},
      {"measurement": "creatinine levels above the reference limit", "setting": "[9]; 30 MBq, beginning from week 4 after treatment", "value": "0.6 to 0.8", "unit": "mg/dL"}
    ]}
  ]
}
